The term inhibition denotes the drop in the measured response relative to a control, in per cent. Usually Kd stands for a measure of binding affinity in units of concentration. Read a high Kd as a looser complex.

We go through two compounds from ChEMBL document CHEMBL4118097, “Selective Inhibitors of Dual Leucine Zipper Kinase (DLK, MAP3K12) with Activity in a Model of Alzheimer's Disease” (J Med Chem, 2017).

The species entered for experiment [1] is Homo sapiens. In words: Binding affinity to sodium channel site 2 (unknown origin) receptor at 10 uM relative to control. The gist of the method: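 Broad radioligand-binding and enzyme screening panel covering 42 targets (biogenic amine and neuropeptide receptors, ion channels, neurotransmitter transporters, acetylcholinesterase). Single test concentration of 10 μM. Results expressed as binding relative to control, with a hit defined as >50% of control.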

For experiment [2], the target named is Calcium/calmodulin-dependent protein kinase kinase 2 (Homo sapiens) (UniProt Q96RR4). In words: Inhibition of recombinant full length GST-tagged human CAMKK2 expressed in baculovirus expression system at 1 uM by FRET assay relative to control. The gist of the method:
(§1)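 Single-concentration screen at 1 μM in Life Technologies SelectScreen, across a 220-kinase panel. Z′-LYTE format measures phosphorylation of a labeled peptide by FRET. Results are reported as percent inhibition.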

The test system of experiment [3] is RAF proto-oncogene serine/threonine-protein kinase (Homo sapiens), P04049 [Y340D,Y341D]. In words: Inhibition of recombinant N-terminal GST-tagged human RAF1 catalytic domain (306 to 648 residues) Y340D/Y341D double mutant expressed in baculovirus expression system at 1 uM by FRET assay relative to control. The gist of the method:
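Part of a 220-kinase panel run at a single concentration of 1 μM. Z′-LYTE format: phosphorylation of a labelled peptide read by FRET. Values reported as percent inhibition.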

For experiment [4], the target named is Mitogen-activated protein kinase 10 (Homo sapiens, UniProt P53779). In words: Inhibition of recombinant full length GST-tagged human JNK3 expressed in baculovirus expression system at 1 uM by FRET assay relative to control. The procedure, abridged:
as §1

Experiment [5] addresses Proto-oncogene tyrosine-protein kinase ROS (Homo sapiens) (UniProt P08922). In words: Inhibition of recombinant GST-tagged human Ros cytoplasmic domain expressed in baculovirus expression system at 1 uM by FRET assay relative to control. The gist of the method: (§2)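 Single-point screen at 1 μM compound in a 220-kinase panel run by Life Technologies (SelectScreen). Z′-LYTE format: phosphorylation of a labeled peptide substrate read by FRET. Values are reported as percent inhibition.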

The target of experiment [6] is Serine/threonine-protein kinase WNK2 (Homo sapiens) (UniProt Q9Y3S1). In words: Inhibition of recombinant GST-tagged human WNK2 expressed in baculovirus expression system at 1 uM by FRET assay relative to control. The gist of the method: as §2
The target of experiment [7] is T1, Mitogen-activated protein kinase kinase kinase 12 (Homo sapiens, UniProt Q12852).
T1 sequence (Q12852 whole entry): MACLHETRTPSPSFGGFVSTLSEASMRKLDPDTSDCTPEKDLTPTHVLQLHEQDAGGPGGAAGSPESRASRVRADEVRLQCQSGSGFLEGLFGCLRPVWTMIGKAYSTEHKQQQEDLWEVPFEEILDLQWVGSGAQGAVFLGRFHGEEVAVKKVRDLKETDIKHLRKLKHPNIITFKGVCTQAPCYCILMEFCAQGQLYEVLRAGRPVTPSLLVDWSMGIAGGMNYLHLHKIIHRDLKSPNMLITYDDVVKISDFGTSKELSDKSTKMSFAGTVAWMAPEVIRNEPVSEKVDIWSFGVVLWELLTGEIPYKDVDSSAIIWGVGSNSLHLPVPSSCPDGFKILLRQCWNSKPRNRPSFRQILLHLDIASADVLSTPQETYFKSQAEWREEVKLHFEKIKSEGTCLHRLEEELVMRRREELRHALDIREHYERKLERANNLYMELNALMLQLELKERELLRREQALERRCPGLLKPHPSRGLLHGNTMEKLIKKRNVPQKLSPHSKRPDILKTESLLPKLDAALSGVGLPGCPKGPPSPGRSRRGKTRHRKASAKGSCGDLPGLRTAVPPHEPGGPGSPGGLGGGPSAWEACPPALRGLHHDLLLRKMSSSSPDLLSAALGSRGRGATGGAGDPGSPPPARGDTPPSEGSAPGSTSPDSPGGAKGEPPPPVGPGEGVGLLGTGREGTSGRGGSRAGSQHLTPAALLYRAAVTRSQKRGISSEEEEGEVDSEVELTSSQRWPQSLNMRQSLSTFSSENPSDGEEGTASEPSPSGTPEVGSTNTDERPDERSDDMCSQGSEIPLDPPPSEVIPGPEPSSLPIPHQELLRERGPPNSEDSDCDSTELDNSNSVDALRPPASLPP
In words: Binding affinity to full length wild type human DLK (M1 to P859 residues) expressed in mammalian cells by KINOMEscan assay. In kind it is cell-based. The gist of the method: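 Binding measured in an outsourced KINOMEscan profiling service, run alongside the homologous kinase LZK; the value is reported as a dissociation constant (Kd).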

Experiment [8] deals with Serine/threonine-protein kinase 4 (Homo sapiens) (UniProt Q13043). In words: Inhibition of recombinant full length GST-tagged human MST1 expressed in baculovirus at 1 uM by FRET assay relative to control. The procedure, abridged:
as §1

Experiment [9] has as its target Tyrosine-protein kinase BTK (Homo sapiens) (UniProt Q06187). In words: Inhibition of recombinant full length His-tagged human BTK cytoplasmic domain expressed in baculovirus expression system at 1 uM by FRET assay relative to control.
The target in experiment [10] is Homeodomain-interacting protein kinase 2 (Homo sapiens) (UniProt Q9H2X6). In words: Inhibition of recombinant GST-tagged human HIPK2 catalytic domain expressed in baculovirus expression system at 1 uM by FRET relative to control. The gist of the method:
as §2

The target in experiment [11] is Casein kinase I isoform delta (Homo sapiens) (UniProt P48730). In words: Inhibition of CK1delta (unknown origin) at 1 uM by FRET assay relative to control.
For experiment [12], the target named is Tyrosine-protein kinase Lyn (Homo sapiens) (UniProt P07948). In words: Inhibition of recombinant full length His-tagged human LYN expressed in baculovirus expression system at 1 uM by FRET assay relative to control.
For experiment [13], the target named is Serine/threonine-protein kinase PAK 4 (Homo sapiens, UniProt O96013). In words: Inhibition of recombinant GST-tagged human PAK4 catalytic domain expressed in baculovirus expression system at 1 uM by FRET assay relative to control. The gist of the method:
as §2

Experiment [14] addresses Mitogen-activated protein kinase 8 (Homo sapiens, UniProt P45983). In words: Inhibition of recombinant full length His-tagged human JNK1alpha1 expressed in baculovirus expression system at 1 uM by FRET assay relative to control.
In experiment [15] the target is Angiopoietin-1 receptor (Homo sapiens) (UniProt Q02763). In words: Inhibition of recombinant GST-tagged human Tie2 cytoplasmic domain (817 to 1101 residues) expressed in baculovirus expression system at 1 uM by FRET assay relative to control. The gist of the method: as §2
The target of experiment [16] is Cyclin-dependent kinase 1/cyclin B1 (Homo sapiens) (UniProt P06493+P14635). In words: Inhibition of recombinant full length His-tagged human CDK1/CyclinB expressed in baculovirus expression system at 1 uM by FRET assay relative to control.
Experiment [17] deals with Serine/threonine-protein kinase D1 (Homo sapiens) (UniProt Q15139). In words: Inhibition of PKD1 (unknown origin) at 1 uM by FRET assay relative to control.
Experiment [18] deals with Serine/threonine-protein kinase Nek4 (Homo sapiens) (UniProt P51957). In words: Inhibition of recombinant full length GST-tagged human NEK4 expressed in baculovirus expression system at 1 uM by FRET assay relative to control. The gist of the method: as §1

Sequence of RAF proto-oncogene serine/threonine-protein kinase (Homo sapiens), P04049 [Y340D,Y341D] (P04049 whole entry Y340D/Y341D, the tested form may be a part): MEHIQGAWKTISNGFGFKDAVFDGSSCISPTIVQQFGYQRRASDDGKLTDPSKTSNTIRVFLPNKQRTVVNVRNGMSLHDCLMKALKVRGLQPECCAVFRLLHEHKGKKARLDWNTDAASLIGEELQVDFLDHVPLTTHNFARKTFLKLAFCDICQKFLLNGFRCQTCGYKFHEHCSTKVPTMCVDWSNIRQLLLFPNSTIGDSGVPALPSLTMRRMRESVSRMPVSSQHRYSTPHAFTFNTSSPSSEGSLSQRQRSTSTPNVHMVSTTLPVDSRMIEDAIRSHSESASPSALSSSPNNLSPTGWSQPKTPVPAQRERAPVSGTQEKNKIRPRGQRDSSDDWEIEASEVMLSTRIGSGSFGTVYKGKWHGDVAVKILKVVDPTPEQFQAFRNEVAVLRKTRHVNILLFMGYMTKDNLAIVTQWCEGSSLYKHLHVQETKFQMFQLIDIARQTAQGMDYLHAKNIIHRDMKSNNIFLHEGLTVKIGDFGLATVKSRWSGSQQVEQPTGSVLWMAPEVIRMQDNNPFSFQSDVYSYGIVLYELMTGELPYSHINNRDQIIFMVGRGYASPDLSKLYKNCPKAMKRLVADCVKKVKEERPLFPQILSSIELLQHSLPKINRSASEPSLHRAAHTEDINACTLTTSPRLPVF
Sequence of Homeodomain-interacting protein kinase 2 (Homo sapiens) (Q9H2X6 whole entry, looked up, the tested form may be a part): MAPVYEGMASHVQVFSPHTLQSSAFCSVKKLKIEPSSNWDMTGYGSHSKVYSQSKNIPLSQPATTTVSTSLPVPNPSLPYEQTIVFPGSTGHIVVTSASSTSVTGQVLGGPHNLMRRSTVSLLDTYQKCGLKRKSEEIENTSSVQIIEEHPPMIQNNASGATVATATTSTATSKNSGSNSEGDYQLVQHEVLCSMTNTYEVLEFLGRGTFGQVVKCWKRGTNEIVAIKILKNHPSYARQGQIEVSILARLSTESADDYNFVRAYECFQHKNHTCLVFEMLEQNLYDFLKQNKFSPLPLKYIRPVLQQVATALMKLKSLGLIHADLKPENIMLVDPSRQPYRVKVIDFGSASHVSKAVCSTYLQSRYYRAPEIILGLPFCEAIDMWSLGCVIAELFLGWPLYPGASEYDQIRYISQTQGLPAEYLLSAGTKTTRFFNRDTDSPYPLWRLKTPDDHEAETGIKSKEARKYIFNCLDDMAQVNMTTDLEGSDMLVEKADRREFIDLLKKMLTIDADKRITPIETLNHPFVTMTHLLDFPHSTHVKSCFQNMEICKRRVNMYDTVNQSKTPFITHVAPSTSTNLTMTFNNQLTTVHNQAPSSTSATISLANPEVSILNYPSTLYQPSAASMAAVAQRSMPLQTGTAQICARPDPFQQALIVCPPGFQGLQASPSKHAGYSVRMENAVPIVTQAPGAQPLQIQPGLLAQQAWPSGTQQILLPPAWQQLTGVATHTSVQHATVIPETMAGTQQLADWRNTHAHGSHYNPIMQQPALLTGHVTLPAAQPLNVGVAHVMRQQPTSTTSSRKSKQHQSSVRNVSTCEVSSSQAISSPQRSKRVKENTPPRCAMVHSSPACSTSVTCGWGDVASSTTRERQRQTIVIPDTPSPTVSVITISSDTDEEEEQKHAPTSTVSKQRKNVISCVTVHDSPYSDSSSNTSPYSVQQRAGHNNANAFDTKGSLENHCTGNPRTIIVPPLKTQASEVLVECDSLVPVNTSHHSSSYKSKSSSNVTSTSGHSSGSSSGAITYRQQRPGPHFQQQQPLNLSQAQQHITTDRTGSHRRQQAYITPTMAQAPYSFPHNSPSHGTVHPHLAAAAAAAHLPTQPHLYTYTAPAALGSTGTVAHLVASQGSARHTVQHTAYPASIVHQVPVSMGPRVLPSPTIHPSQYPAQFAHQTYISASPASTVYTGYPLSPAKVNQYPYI
Sequence of Mitogen-activated protein kinase 10 (P53779 whole entry): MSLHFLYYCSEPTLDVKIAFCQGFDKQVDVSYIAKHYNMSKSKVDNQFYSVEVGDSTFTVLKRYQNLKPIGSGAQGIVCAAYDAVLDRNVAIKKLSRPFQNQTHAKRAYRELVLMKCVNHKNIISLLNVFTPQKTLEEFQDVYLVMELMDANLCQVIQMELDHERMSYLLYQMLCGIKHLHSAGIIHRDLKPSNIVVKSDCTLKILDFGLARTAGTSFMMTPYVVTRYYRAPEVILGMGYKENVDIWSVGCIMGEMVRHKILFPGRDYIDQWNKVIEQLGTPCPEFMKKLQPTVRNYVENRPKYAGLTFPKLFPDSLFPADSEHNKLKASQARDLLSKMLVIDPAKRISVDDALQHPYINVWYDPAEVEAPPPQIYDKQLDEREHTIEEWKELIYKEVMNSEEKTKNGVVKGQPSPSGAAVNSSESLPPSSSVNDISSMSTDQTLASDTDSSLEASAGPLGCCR
Sequence of Angiopoietin-1 receptor (Homo sapiens) (Q02763 whole entry, the tested form may be a part): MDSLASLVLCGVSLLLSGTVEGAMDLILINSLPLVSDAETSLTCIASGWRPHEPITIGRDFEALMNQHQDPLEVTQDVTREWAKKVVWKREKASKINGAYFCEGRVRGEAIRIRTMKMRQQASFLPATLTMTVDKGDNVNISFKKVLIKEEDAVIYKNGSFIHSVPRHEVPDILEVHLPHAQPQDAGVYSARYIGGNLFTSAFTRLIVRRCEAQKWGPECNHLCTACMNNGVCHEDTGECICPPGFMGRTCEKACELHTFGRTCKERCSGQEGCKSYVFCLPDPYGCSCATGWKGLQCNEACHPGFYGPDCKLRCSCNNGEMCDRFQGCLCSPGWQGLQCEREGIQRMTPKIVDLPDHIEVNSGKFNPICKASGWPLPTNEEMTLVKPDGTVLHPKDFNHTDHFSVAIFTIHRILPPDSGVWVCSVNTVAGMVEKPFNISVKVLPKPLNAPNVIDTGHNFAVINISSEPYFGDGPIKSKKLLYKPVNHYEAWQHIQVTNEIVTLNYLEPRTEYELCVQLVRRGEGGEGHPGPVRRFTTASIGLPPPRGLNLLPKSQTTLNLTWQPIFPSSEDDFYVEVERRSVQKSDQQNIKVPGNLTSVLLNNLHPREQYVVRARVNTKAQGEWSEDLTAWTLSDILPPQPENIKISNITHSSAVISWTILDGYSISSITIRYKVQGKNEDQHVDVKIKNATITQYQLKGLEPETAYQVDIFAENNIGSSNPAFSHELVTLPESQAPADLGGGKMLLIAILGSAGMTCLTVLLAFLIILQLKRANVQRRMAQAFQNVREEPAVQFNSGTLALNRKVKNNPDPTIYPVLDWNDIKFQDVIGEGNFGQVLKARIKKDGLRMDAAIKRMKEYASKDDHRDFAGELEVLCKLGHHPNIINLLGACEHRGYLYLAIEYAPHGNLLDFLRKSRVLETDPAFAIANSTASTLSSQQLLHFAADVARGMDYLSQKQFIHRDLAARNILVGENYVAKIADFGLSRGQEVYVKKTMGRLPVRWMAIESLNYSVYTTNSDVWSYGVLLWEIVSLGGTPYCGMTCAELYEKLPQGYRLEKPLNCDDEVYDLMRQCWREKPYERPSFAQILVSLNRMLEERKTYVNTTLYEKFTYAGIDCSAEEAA
Sequence of Serine/threonine-protein kinase D1 (Homo sapiens) (Q15139 whole entry, looked up): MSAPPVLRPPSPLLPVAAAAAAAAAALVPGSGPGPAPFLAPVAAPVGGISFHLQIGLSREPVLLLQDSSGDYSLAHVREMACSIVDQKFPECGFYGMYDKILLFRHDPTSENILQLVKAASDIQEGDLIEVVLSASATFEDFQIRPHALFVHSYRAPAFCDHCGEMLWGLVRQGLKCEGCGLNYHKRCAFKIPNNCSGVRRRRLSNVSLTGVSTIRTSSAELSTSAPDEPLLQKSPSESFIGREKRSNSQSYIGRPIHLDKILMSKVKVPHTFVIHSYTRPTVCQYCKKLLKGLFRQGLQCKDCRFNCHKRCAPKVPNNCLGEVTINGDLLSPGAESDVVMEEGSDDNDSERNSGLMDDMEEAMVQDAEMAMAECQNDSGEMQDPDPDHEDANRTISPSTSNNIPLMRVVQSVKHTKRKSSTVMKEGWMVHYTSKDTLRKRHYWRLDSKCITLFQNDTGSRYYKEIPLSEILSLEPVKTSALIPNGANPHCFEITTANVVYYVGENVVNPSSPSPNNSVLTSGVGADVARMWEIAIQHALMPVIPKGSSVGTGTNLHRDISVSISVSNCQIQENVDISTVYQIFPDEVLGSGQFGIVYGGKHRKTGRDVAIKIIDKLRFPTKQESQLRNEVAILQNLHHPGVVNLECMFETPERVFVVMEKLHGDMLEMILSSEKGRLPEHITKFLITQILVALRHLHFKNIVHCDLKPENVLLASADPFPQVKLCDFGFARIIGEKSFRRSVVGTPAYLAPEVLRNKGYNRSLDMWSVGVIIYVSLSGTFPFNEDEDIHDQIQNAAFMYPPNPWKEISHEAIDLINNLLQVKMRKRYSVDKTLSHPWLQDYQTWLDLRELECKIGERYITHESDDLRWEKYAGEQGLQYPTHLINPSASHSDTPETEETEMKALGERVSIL
Sequence of Cyclin-dependent kinase 1/cyclin B1 (Homo sapiens) (P06493 whole entry, looked up): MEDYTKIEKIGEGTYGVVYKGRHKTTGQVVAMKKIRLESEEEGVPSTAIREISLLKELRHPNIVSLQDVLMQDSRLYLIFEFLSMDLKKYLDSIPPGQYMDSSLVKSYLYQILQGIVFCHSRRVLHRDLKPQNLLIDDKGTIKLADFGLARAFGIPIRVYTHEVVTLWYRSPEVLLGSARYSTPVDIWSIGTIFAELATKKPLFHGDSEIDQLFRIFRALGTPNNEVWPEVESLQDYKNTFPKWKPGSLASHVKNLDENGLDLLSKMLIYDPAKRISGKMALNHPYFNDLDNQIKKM
Sequence of Cyclin-dependent kinase 1/cyclin B1 (Homo sapiens) (P14635 whole entry, looked up): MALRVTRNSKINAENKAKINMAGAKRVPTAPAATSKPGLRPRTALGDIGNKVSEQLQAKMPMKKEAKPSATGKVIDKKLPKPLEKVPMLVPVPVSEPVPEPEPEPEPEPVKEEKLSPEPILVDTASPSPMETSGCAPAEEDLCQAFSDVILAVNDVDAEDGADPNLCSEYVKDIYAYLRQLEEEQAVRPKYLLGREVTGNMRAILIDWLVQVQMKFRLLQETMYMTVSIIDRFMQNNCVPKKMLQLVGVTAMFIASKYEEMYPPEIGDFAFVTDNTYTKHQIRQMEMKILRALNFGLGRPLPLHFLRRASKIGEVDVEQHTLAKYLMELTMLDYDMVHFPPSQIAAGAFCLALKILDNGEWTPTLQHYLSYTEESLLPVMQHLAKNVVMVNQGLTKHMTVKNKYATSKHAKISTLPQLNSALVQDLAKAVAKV

In [1], `CC(C)n1nc(-c2cnc(N)c(OC(F)(F)F)c2)cc1[C@H]1[C@@H]2CN(C3COC3)C[C@@H]21` returned an Activity above 50%. Further, the inhibition in [2] was 1.5%; in [3], -1.9%; in experiment [4], 8.6%; in experiment [5] it was 37%; in [6], 1.4%; in experiment [8], 3.5%. In addition, the inhibition was 9.9% in experiment [9]; 18% in experiment [10]; 10% in experiment [11]; 15.6% in [12]; 69.5% in experiment [13]; 9.1% in [14]. Also, the inhibition worked out at 13.7% in experiment [15], 16% in experiment [16], 20% in experiment [17] and 0.1% in experiment [18]. For the same compound, binding in experiment [7] was characterised by a dissociation constant (Kd) of 11 nM.

Take `Nc1ncc(-c2cc([C@H]3[C@@H]4CN(C5COC5)C[C@@H]43)n(CC3CC3)n2)cc1C(F)(F)F`: the Activity in experiment [1] is above 50%. The inhibition is 8.7% in experiment [2]; 4% in experiment [3]; 4.2% in experiment [4]; 40.1% in [5]; -0.6% in experiment [6]; -8.7% in experiment [8]. The inhibition in experiment [9] is 19.9%; in [10], 14.9%; in [11], -0.3%; in experiment [12], 17.9%; in experiment [13], 40.5%; in experiment [14], 1.5%. Also, the inhibition was 4.6% in experiment [15], 2.4% in experiment [16], 10% in [17] and 2.4% in [18]. For the same compound, the Kd in experiment [7] came out at 5.1 nM.
